Assay results reported in ChEMBL document CHEMBL1148118, “Immunomodulatory proanthocyanidins from Ecdysanthera utilis” (J Nat Prod, 2002).
pIC50: −log10 of the molar value. Calls of active or inactive are those of the source. The rule behind the calls is not given here.

Assays:
Type in all cases: functional, cell-based
PBMC [1] = assay: Inhibition of PHA-stimulated human PBMC proliferation assessed as [3H]thymidine uptake after 3 days by scintillation counting
Method in brief: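 Ficoll-Hypaque-isolated human PBMC at 2 × 10^6 cells/mL in RPMI-1640 with 2% FCS, 100 µL/well, with or without 5 µg/mL PHA plus test compound. Incubated 3 days at 37 °C in 5% CO2. 3H-thymidine (1 µCi/well) was then added for 16 h, and cells were harvested onto glass-fiber filters for scintillation counting. % inhibition = (control CPM − treated CPM)/control CPM × 100. DMSO 0.1% vehicle.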

PBMC [2] = assay: Immunomodulatory activity in PHA-stimulated human PBMC assessed as inhibition of IL2 production after 3 days by enzyme immuno assay
Method in brief: (§1)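 Human PBMC isolated by Ficoll-Hypaque density gradient, resuspended in RPMI-1640 with 2% FCS and penicillin/streptomycin. 2 × 10^5 cells/well cultured with PHA (5 µg/mL) plus 0, 6, 12.5, 25, 50 or 100 µM compound for 3 days. IL-2 and IFN-γ measured in the supernatants by EIA. Each point is the mean of three independent experiments.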

PBMC [3] = assay: Immunomodulatory activity in PHA-stimulated human PBMC assessed as inhibition of IFN-gamma production after 3 days by enzyme immuno assay; method in brief: as §1

Row | SMILES | Activity (PBMC [1]) | also measured
1 | Oc1cc(O)c2c(c1)O[C@H](c1ccc(O)c(O)c1)[C@H](O)[C@H]2c1c(O)cc(O)c2c1O[C@H](c1ccc(O)c(O)c1)[C@H](O)C2 | inactive | 
2 | Oc1cc(O)c2c(c1)O[C@@]1(c3ccc(O)c(O)c3)Oc3cc(O)c4c(c3[C@@H]2[C@H]1O)O[C@H](c1ccc(O)c(O)c1)[C@H](O)[C@@H]4c1c(O)cc(O)c2c1O[C@H](c1ccc(O)c(O)c1)[C@H](O)C2 | inactive | 
3 | Oc1cc(O)c2c(c1)O[C@H](c1ccc(O)c(O)c1)[C@H](O)[C@H]2c1c(O)cc(O)c2c1O[C@@]1(c3ccc(O)c(O)c3)Oc3cc(O)c4c(c3[C@@H]2[C@H]1O)O[C@H](c1ccc(O)c(O)c1)[C@H](O)[C@@H]4c1c(O)cc(O)c2c1O[C@H](c1ccc(O)c(O)c1)[C@H](O)C2 | inactive | 
4 | Oc1cc(O)c2c(c1)O[C@H](c1ccc(O)c(O)c1)[C@H](O)C2 | inactive | 
5 | Oc1cc(O)c2c(c1)O[C@@]1(c3ccc(O)c(O)c3)Oc3cc(O)c4c(c3[C@@H]2[C@H]1O)O[C@H](c1ccc(O)c(O)c1)[C@@H](O)C4 [PROANTHOCYANIDIN A1] |  | pIC50 (PBMC [1]): 4.51; Activity (PBMC [2]): Dose-dependent effect; pIC50 (PBMC [2]; 72 h): 4.60; Activity (PBMC [3]): Dose-dependent effect; pIC50 (PBMC [3]; 72 h): 5.29
6 | Oc1cc(O)c2c(c1)O[C@@]1(c3ccc(O)c(O)c3)Oc3cc(O)c4c(c3[C@@H]2[C@H]1O)O[C@H](c1ccc(O)c(O)c1)[C@H](O)C4 | inactive | 
7 | Oc1cc(O)c2c(c1)O[C@@]1(c3ccc(O)c(O)c3)Oc3cc(O)c4c(c3[C@@H]2[C@H]1O)O[C@@]1(c2ccc(O)c(O)c2)Oc2cc(O)c3c(c2[C@@H]4[C@@H]1O)O[C@H](c1ccc(O)c(O)c1)[C@H](O)C3 | inactive | 
